ChEMBL document CHEMBL1671787, “2-Aminothiazoles as therapeutic leads for prion diseases” (J Med Chem, 2011)

Key:
[1] = Antiprion activity against PrPsc infected in dividing mouse ScN2a-cl3 cells assessed as reduction in prion load after 5 days by ELISA; format: cell-based; conditions: N2a-cl3, 120 h
Summary of the method: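 ScN2a (RML-infected N2a) cells seeded at 40,000 cells/well in MEM with 10% FBS, GlutaMax, 500 µg/mL geneticin. Compounds added 4 h after seeding, 0.5% final DMSO. Incubated 5 days at 37 °C, 5% CO2. Lysates captured on D18-coated ELISA plates overnight at 4 °C, then HRP-D13 antibody 1 h. EC50 is the mean of three determinations.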

[2] = system: Liver microsomes; assay: Metabolic stability in rat liver microsomes assessed as half life by LC-MS/MS analysis; format: ADME, Microsome
Summary of the method: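 Compound at 1 µM final (0.6% acetonitrile, 0.01% DMSO) in PBS pH 7.4. Incubated with rat hepatic microsomes (~0.3 mg/mL), 1 mM NADPH and 4 mM UDPGA or PBS at 37 °C. Samples taken at 0, 1, 10, 30 and 60 min and quenched in acetonitrile with carbamazepine internal standard. Remaining parent measured by LCMS; duplicate incubations. Midazolam and 4-nitrophenol served as controls.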

[3] = system: MDCK; assay: Permeability across apical to basolateral side MDR1-expressing MDCK cells; format: ADME, cell-based, Canis lupus familiaris; conditions: dog
Summary of the method: (§1)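 MDR1-MDCK monolayers grown 5–10 days on 1 µm filters. Compound at 10 µM in HBSS pH 7.4 with 25 mM HEPES and 0.05% PS80, added to the apical or basolateral donor chamber. Receiver samples taken every 20 min and quantified by HPLC/UV/MS. Permeability coefficients calculated per interval and averaged; run in duplicate.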

[4] = system: MDCK; assay: Permeability across basolateral to apical side MDR1-expressing MDCK cells; format: ADME, cell-based, Canis lupus familiaris; conditions: dog; summary of the method: as §1
[5] = system: Brain; assay: Drug uptake in FVB mouse brain at 40 to 210 mg/kg/day, po administered as part of liquid diet for 3 days; format: ADME, organism-based; parameters: route oral; conditions: in vivo, 72 h
Summary of the method: (§2)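 Wild-type FVB mice (~25 g), three per dose group sharing a cage. Compound was dissolved in PEG400 and diluted into a liquid diet of homogenized rodent feed, cocoa and water. Diet given ad libitum for 3 days; daily dose estimated from ~20 mL/day intake. Doses were 0, 40, 80, 130 or 210 mg/kg/day. After CO2 euthanasia, brain was homogenized with four-fold water and measured by LC-MS.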

[6] = system: Brain; assay: Drug uptake in FVB mouse brain at 130 mg/kg/day, po administered as part of liquid diet for 3 days; format: ADME, organism-based; parameters: route oral; conditions: in vivo, 72 h; summary of the method: as §2
[7] = system: Nucleic Acid; assay: Ratio of drug level in FVB mouse to EC50 for PrPsc
Summary of the method: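 Brain (and plasma) levels in wild-type FVB mice given 0, 40, 80, 130 or 210 mg/kg/day for 3 days in liquid rodent diet (PEG400 stock diluted with feed, cocoa, water), 3 mice per dose. At an arbitrary point after feeding (pseudo steady-state), brain homogenised and assayed by LC-MS. Levels set against the mean EC50 from 3 determinations in ScN2a-cl3 cells (5-day PrPSc ELISA).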

Row | SMILES | EC50 [1] | further results
1 | c1ccc(-c2cc(-c3csc(Nc4ccncc4)n3)on2)cc1 | 4420 nM | –
2 | COc1ccc(-c2csc(Nc3cc4ccccc4cn3)n2)cc1OC | – | t1/2 [2]: 83 min
3 | COc1ccc(-c2csc(Nc3cccc4ccccc34)n2)cc1OC | > 32000 nM | –
4 | Cc1ccc(Nc2nc(-c3ccccn3)cs2)nc1 | 860 nM | –
5 | Cc1ccc(Nc2nc(-c3ccc(-c4ccccn4)s3)cs2)nc1 | 1230 nM | –
6 | COc1ccc(-c2csc(Nc3ncccn3)n2)cc1OC | 3930 nM | –
7 | c1ccc(-c2cc(-c3csc(Nc4ccccn4)n3)on2)cc1 | 600 nM | –
8 | COc1ccc(-c2csc(Nc3cc4ccccc4cn3)n2)cc1 | 340 nM | –
9 | Cc1ccc(Nc2nc(-c3ccncc3)cs2)nc1 | 1570 nM | t1/2 [2]: 20 min; permeability [3]: 32.6 ×10⁻⁶ cm/s; permeability [4]: 42.3 ×10⁻⁶ cm/s
10 | COc1ccc(-c2csc(Nc3ccc(C)cn3)n2)cc1 | 3030 nM | –
11 | COc1ccc(-c2csc(C(=O)Nc3cc4ccccc4cn3)n2)cc1OC | > 10000 nM | –
12 | FC(F)(F)Oc1ccc(-c2csc(Nc3cc4ccccc4cn3)n2)cc1 | > 32000 nM | –
13 | COc1ccccc1-c1csc(Nc2ccc(C)cn2)n1 | > 29000 nM | –
14 | COc1cc2c(cc1OC)-c1nc(Nc3ccc(C)cn3)sc1C2 | 5590 nM | –
15 | Cc1cccc(Nc2nc(-c3cc(-c4ccccc4)no3)cs2)n1 | 820 nM | –
16 | Cc1ccc(Nc2nc3c(s2)Cc2ccccc2-3)nc1 | 2440 nM | –
17 | COc1ccc(-c2csc(Nc3cc(C)ccn3)n2)cc1OC | 1000 nM | –
18 | c1ccc2cc(Nc3nc(-c4ccncc4)cs3)ncc2c1 | 310 nM | –
19 | COc1ccc(-c2csc(Nc3ncccc3C)n2)cc1OC | 7290 nM | –
20 | COc1ccc(-c2csc(NC(=O)c3cc4ccccc4cn3)n2)cc1OC | 8180 nM | –
21 | COc1ccc(-c2csc(Nc3cnccn3)n2)cc1OC | 15600 nM | –
22 | Cc1ccc(Nc2nc(-c3cc(-c4ccccc4)no3)cs2)nc1 | 940 nM | Drug uptake [5]: Active; Drug uptake [6]: Active; t1/2 [2]: 151 min; permeability [3]: 6.8 ×10⁻⁶ cm/s; permeability [4]: 8.3 ×10⁻⁶ cm/s; Ratio [7]: 25

Row | SMILES | EC50 [1] | further results
23 | c1ccc(-c2csc(Nc3cc4ccccc4cn3)n2)cc1 | 3080 nM | –
24 | COc1ccc(-c2csc(Nc3ccc(C(F)(F)F)cn3)n2)cc1OC | 2530 nM | t1/2 [2]: 150 min; permeability [3]: 9.4 ×10⁻⁶ cm/s; permeability [4]: 8.7 ×10⁻⁶ cm/s
25 | COc1ccc(Nc2nc(-c3ccc(OC)c(OC)c3)cs2)nc1 | – | t1/2 [2]: 45 min
26 | c1ccc(-c2cc(-c3csc(Nc4cc5ccccc5cn4)n3)on2)cc1 | 800 nM | –
27 | c1ccc(-c2ccc(-c3csc(Nc4cc5ccccc5cn4)n3)s2)nc1 | 2010 nM | –
28 | COc1ccc(-c2csc(Nc3ccc4ccccc4c3)n2)cc1OC | 390 nM | –
29 | COc1ccnc(Nc2nc(-c3cc(-c4ccccc4)no3)cs2)c1 | 250 nM | –
30 | FC(F)(F)c1csc(Nc2cc3ccccc3cn2)n1 | 8660 nM | –
31 | Cc1ccc(Nc2nc(-c3ccccc3)cs2)nc1 | 7880 nM | t1/2 [2]: 10 min
32 | Cc1csc(Nc2cc3ccccc3cn2)n1 | > 32000 nM | –
33 | COc1ccc(-c2csc(N(C(C)=O)c3cc4ccccc4cn3)n2)cc1OC | 81 nM | –
34 | Cc1ccnc(Nc2nc(-c3cc(-c4ccccc4)no3)cs2)c1 | 1270 nM | –
35 | Cc1ccc(Nc2nc(C)cs2)nc1 | > 32000 nM | –
36 | COc1ccc(NC(=O)c2csc(Nc3ccc(C)cn3)n2)cc1OC | 2440 nM | –
37 | COc1ccc(-c2csc(Nc3ccc4ccccc4n3)n2)cc1OC | 430 nM | t1/2 [2]: 69 min; permeability [3]: 9.2 ×10⁻⁶ cm/s; permeability [4]: 8.9 ×10⁻⁶ cm/s
38 | CNc1nc(-c2ccc(OC)c(OC)c2)cs1 | > 32000 nM | –
39 | COc1ccc(Nc2nc(-c3cc(-c4ccccc4)no3)cs2)nc1 | 230 nM | –
40 | COc1ccc(-c2csc(N(C)c3cc4ccccc4cn3)n2)cc1OC | 140 nM | –
41 | COc1ccc(-c2csc(Nc3cccc(C)n3)n2)cc1OC | 3010 nM | –
42 | COc1ccc(-c2csc(Nc3ccc(C)cn3)n2)cc1OC | 790 nM | –
43 | Cc1ccc(Nc2nc(-c3c(-c4ccccc4)noc3C)cs2)nc1 | > 26000 nM | t1/2 [2]: 19 min; permeability [3]: 11.2 ×10⁻⁶ cm/s; permeability [4]: 8.6 ×10⁻⁶ cm/s
